Source: PubChem (several laboratories)
STEP block = STEP phosphatase inhibitors, primary screen, biochemical, fluorescence intensity, uHTS. recombinant STEP, OMFP fluorogenic substrate. inhibition, % at 20 µM. actives 0.25% (n = 360,000). AID 588621, 2011;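 active = inhibition at 20 µM, scaled per plate between control wells, above about 37%, limit read from the data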
Target sequence (P54829 whole entry, looked up): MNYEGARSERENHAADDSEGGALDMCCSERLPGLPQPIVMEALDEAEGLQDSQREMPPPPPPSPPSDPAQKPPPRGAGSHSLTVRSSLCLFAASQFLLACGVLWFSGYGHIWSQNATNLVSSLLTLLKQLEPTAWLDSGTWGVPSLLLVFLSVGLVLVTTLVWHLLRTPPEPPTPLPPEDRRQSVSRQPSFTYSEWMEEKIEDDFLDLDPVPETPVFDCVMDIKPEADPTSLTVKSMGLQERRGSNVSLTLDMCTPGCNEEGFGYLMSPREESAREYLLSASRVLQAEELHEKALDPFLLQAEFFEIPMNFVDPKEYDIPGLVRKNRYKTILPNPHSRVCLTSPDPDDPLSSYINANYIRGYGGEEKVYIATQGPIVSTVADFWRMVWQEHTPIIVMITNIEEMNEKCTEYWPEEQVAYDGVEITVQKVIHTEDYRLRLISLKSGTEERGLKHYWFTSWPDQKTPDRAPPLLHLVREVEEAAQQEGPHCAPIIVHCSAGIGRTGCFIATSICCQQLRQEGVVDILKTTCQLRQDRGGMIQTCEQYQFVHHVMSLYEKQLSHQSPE
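System: STEP phosphatase, cell-free reaction; Buffer or medium: Bis-Tris pH 6.0 buffer with DTT, detergent; Incubation: 20 min at room temperature, dark; Measured by: fluorescence, 480/540 nm.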
NadD block = inhibitors of S. aureus NadD, primary screen, biochemical, colorimetric, uHTS; inhibition, % at 20 µM; actives 0.78% (n = 360,000); Nicotinate-nucleotide adenylyltransferase NadD (Staphylococcus aureus N315); purified NadD enzyme, colorimetric absorbance read-out; in the data active = inhibition above about 26%
Scp1 inh = Scp-1 phosphatase inhibitors, primary screen, biochemical, colorimetric, uHTS; Recombinant Scp1, phosphopeptide, malachite green phosphate absorbance; Carboxy-terminal domain RNA polymerase II polypeptide A small phosphatase 1 (Homo …; actives 0.88% (n = 340,000); inhibition, % at 20 µM;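 active = inhibition above about 50% at 20 µM, limit read from the data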
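System: truncated SCP-1 phosphatase (76-261aa); medium: Tris acetate buffer pH 5.5 with MgCl2 and Tween-20; incubation: 45 min room-temperature reaction, 5 min colour, 30 min stabiliser; compound: single 20 µM dose, 1% DMSO; reagent: Phosphorylated 17-residue peptide substrate; read-out: % inhibition at 20 µM; technique: colorimetric free-phosphate detection, absorbance 630 nm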
LMPTP block = LMPTP phosphatase inhibitors, primary screen, biochemical, fluorescence intensity, uHTS | recombinant LMPTP-A, OMFP fluorogenic substrate | inhibition, % at 20 µM | actives 0.22% (n = 360,000) | AID 651560, 2012;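 active = compounds that cut the enzyme signal by at least half of the control window in the single-dose screen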
Target sequence (P24666 whole entry, looked up): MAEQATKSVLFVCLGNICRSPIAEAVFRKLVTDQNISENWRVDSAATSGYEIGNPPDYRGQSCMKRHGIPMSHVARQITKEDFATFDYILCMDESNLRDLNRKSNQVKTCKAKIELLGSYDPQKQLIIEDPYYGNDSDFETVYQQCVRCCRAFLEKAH
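material = LMPTP-A | quantity = 0.625 nM enzyme | reagent = OMFP substrate, 400 µM final | buffer or medium = Bis-Tris pH 6.0, DTT, detergent | detection = endpoint fluorescence intensity from OMFP dephosphorylation | dosing = single 20 µM dose | read-out basis = % inhibition relative to no-enzyme and uninhibited control wells | control set = no-enzyme and uninhibited controls | timing = 50 min at room temperature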
rCAG binder = binders of r(CAG) RNA repeats, primary screen, biochemical, fluorescence. r(CAG) RNA repeat, TO-PRO-1 dye displacement fluorescence. actives 1.3% (n = 370,000). AID 651821, 2012. inhibition, % at 3 µM;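 active = inhibition above the plate cutoff, the mean of all test compounds on that plate plus 3 SD, cut at about 35% in these data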;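 also: higher means more dye released from RNA so lower well fluorescence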
Scp1 confirm = Scp-1 phosphatase inhibitors, retest, confirmation, biochemical, colorimetric, single concentration; recombinant SCP-1 catalytic domain, phosphate release, malachite green absorbance; AID 540281, 2011; shares compounds with Scp1 inh; actives 61% (n = 2,500); inhibition, % at 20 µM
MG interference = colorimetric readout interference by compounds, confirmation, artefact control for Scp-1 inhibitor project, biochemical, single concentration | shares compounds with Scp1 inh | Colorimetric interference counterscreen, malachite green absorbance 630 nm | apparent inhibition (interference), % at 20 µM | 2,500 tested, under 10 active | AID 540313, 2011;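 also: compounds added after enzyme reaction finished so only phosphate colour detection is probed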
Scp1 DSF = Scp-1 binding by thermal shift, confirmation, orthogonal assay for Scp-1 inhibitor project, biophysical, differential scanning fluorimetry. AID 540329, 2011. Recombinant SCP1, Sypro Orange thermal shift Tm. shares compounds with Scp1 inh. actives 25% (n = 1,500). thermal shift relative to vanadate control, % at 40 µM;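 active = substances whose mean melting-temperature shift, as a percentage of the reference inhibitor's shift, reaches about 5.3%, limit read from the data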
Large screens that a line does not name were inactive (follow-up assays come after a bar, where shown). Rows were chosen to be rich in hits. Some 2.6% of all compounds tested hit in one or more screens of this group.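 The calls were made as follows, unless noted: active = inhibition of at least 30% at 20 µM; inactive = the rest.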

COC(=O)[C@H](C(C)C)N1Cc2nnn(Cc3ccccc3)c2-c2ccccc2S1(=O)=O	none (no result: STEP block, NadD block, Scp1 inh, LMPTP block)
Cc1ccc(C)c(NC(=O)CNS(=O)(=O)c2ccc3[nH]c(=O)oc3c2)c1	none (no result: STEP block, NadD block, Scp1 inh, LMPTP block)
CCOC(=O)c1nc2sc(C)c(C)c2c(=O)[nH]1	none
COc1ccccc1CN1CC(C(=O)NCc2cc(C(C)C)no2)CCC1=O (stereo not drawn)	Scp1 inh 70 | Scp1 confirm inactive | MG interference inactive
COc1ccc(C(=O)C2(C(=O)Nc3cc(C)cc(C)c3)CC(c3ccccn3)=NO2)cc1 (stereo not drawn)	none (no result: STEP block, NadD block, Scp1 inh, LMPTP block)
Cc1ccc(C)c(SCC(=O)OCC(=O)c2ccco2)c1	Scp1 inh 60 | Scp1 confirm 69 | MG interference inactive | Scp1 DSF inactive
Cc1ccc(NC(=O)CC(=O)Nc2ccc(C)c(C)c2)cc1C	Scp1 inh 62.2 | Scp1 confirm 82.2 | MG interference inactive | Scp1 DSF inactive
COC(=O)c1cc(-c2cc(Cl)ccc2OC)c(=O)n2c1CCC2	none (no result: STEP block, NadD block, Scp1 inh, LMPTP block)
O=C(N/N=C/c1ccc(OC(=O)c2ccccc2Cl)cc1)c1cc(O)cc(O)c1	STEP block 86, Scp1 inh 69 | Scp1 confirm 66 | MG interference inactive | Scp1 DSF 9.8
COC(=O)C1=C(COc2ccccc2)NC(=O)NC1c1ccc2ccccc2c1 (stereo not drawn)	Scp1 inh 50.1 (no result: STEP block, NadD block, LMPTP block) | Scp1 confirm 30.6 | MG interference inactive | Scp1 DSF inactive
CCOC(=O)C1CCCN(S(=O)(=O)c2cc3c(cc2Br)CCN3C(=O)CC)C1 (stereo not drawn)	none (no result: STEP block, NadD block, Scp1 inh, LMPTP block)
CC(=O)N[C@@H]1C[C@@H]2O[C@@H](CO)CC[C@@H]2O[C@@H]1CCc1ccc(C#CC2(O)CCCC2)cc1	none (no result: STEP block, NadD block, Scp1 inh, LMPTP block)
O=C(O)C1C(c2ccccc2)C(C(=O)OCCCO)C1c1ccccc1 (stereo not drawn)	none
CCOc1ccc(N(CC(=O)Nc2c(C)n(C)n(-c3ccccc3)c2=O)S(=O)(=O)c2ccc(C)c(C)c2)cc1	none (no result: STEP block, NadD block, Scp1 inh, LMPTP block)
NC(=O)c1c(NC(=O)C2CC=CCC2C(=O)O)sc2c1CCCCC2 (stereo not drawn)	Scp1 inh 58 | Scp1 confirm 71 | MG interference inactive | Scp1 DSF inactive
CC(=O)OCC[n+]1c(C)n(-c2ccccc2)c2ccc(Cl)cc21	Scp1 inh 89.7 | Scp1 confirm inactive | MG interference inactive
COc1ccc(C2=CCN(C)C(=O)N2c2ccc([N+](=O)[O-])cc2)cc1	none (no result: STEP block, NadD block, Scp1 inh, LMPTP block)
CN(CCO)c1ccc2c(c1)Oc1ccccc1CN(Cc1cn(Cc3ccc(C(F)(F)F)cc3)nn1)S2(=O)=O	none (no result: STEP block, NadD block, Scp1 inh, LMPTP block)
CN(C)S(=O)(=O)c1cccc(NC(=O)COC(=O)/C=C/c2ccco2)c1	Scp1 inh 68 | Scp1 confirm 41 | MG interference inactive | Scp1 DSF inactive
O=C1C[C@H](C(=O)Nc2ccc(Cl)cc2)[C@@H](c2ccccc2)O1	none (no result: STEP block, NadD block, Scp1 inh, LMPTP block)
CC(/C=N/NC(=O)CSc1nnc(SCc2ccc(C)cc2)s1)=C\c1ccco1	none (no result: STEP block, NadD block, Scp1 inh, LMPTP block)
O=C(Nc1ccc(S(=O)(=O)Nc2nccs2)cc1)c1ccc(S(=O)(=O)N2CCOCC2)cc1	none
CCOC(=O)C(Cc1ccc(OC)c([N+](=O)[O-])c1)NC(=O)CCC(=O)Nc1ccc(OC)cc1 (stereo not drawn)	none
C[n+]1cccc(C(=O)NCC2CCCO2)c1 (stereo not drawn)	Scp1 inh 60 | Scp1 confirm inactive | MG interference inactive
O=C1c2ccccc2C(=O)N1c1nc2nccc(-c3ccccc3)n2n1	Scp1 inh 101 | Scp1 confirm inactive | MG interference inactive
O=C(NCc1ccco1)c1c2c(nc3ccccc13)CCC2	Scp1 inh 66 | Scp1 confirm 51 | MG interference inactive | Scp1 DSF 8.3
CCCCOC(=O)Nc1ccc(S(=O)(=O)Nc2nc(C)cc(C)n2)cc1	none
O=C(COC(=O)c1ccc(Cl)c(S(=O)(=O)N2CCCC2)c1)NCc1ccccc1	Scp1 inh 50 | Scp1 confirm 41 | MG interference inactive | Scp1 DSF inactive
O=C(COC(=O)c1ccccc1Nc1cccc(C(F)(F)F)c1)NCc1ccco1	Scp1 inh 77 | Scp1 confirm 53 | MG interference inactive | Scp1 DSF 5.3
COc1cc(OC)c2c(=O)c3c(C(=O)O)c(O)ccc3oc2c1	none (no result: STEP block, NadD block, Scp1 inh, LMPTP block)
Cc1ccc2nc(SCC(=O)Nc3ccc(Br)cc3)nc(=O)n2c1	Scp1 inh 60 | Scp1 confirm inactive | MG interference inactive
COc1ccc(OC)c(S(=O)(=O)N2CCC(C(=O)NCC3CCCO3)CC2)c1 (stereo not drawn)	Scp1 inh 92 | Scp1 confirm inactive | MG interference inactive
O=C(Cn1c(=O)oc2cc(S(=O)(=O)N3CCCCCC3)ccc21)NC1CCCCCCC1	Scp1 inh 101 | Scp1 confirm 54 | MG interference inactive | Scp1 DSF inactive
CCOC(=O)COc1nc2c(c(-c3ccco3)c1C#N)CCc1ccccc1-2	none
COc1ccc(N2Cc3cccc(C(=O)O)c3C2=O)cc1	Scp1 inh 81.5 (no result: rCAG binder) | Scp1 confirm 71.1 | MG interference inactive | Scp1 DSF inactive
CCn1c2ccccc2c2nnc(SCC(=O)c3c(N)n(C)c(=O)n(C)c3=O)nc21	Scp1 inh 63 | Scp1 confirm inactive | MG interference inactive
CCOC(=O)c1c(NC(=O)c2cccc([N+](=O)[O-])c2C(=O)O)sc2c1CCCC2	none
CCOC(=O)c1ccc(NC(=O)C2COc3ccccc3O2)cc1 (stereo not drawn)	none
CCOC(=O)[C@]12CCCCC/C=C\1N(CCc1ccc(Cl)cc1)C(=O)[C@H]2CC(=O)NCc1ccccc1	none (no result: STEP block, NadD block, Scp1 inh, LMPTP block)
CCCC[C@H]1C2CC(OC(=O)NCCCC(=O)OCC)C(C2)[C@H]2CCCCN21 (stereo partly drawn)	none (no result: STEP block, NadD block, Scp1 inh, LMPTP block)
COc1ccc(C(=O)Nc2ccc3ccccc3c2)cc1OC	none
O=C(Nc1ccc(NC(=O)c2cccs2)cc1)c1ccc(Br)o1	Scp1 inh 60.9 | Scp1 confirm 72.1 | MG interference inactive | Scp1 DSF inactive
O=C(COC(=O)c1ccc(Br)o1)NCc1ccco1	Scp1 inh 74 | Scp1 confirm 65 | MG interference inactive | Scp1 DSF inactive
COc1ccc(C(=O)OCC(=O)NCc2ccco2)cc1OC	Scp1 inh 56 | Scp1 confirm 53 | MG interference inactive | Scp1 DSF inactive
O=C(CCNS(=O)(=O)c1ccc(Br)cc1)NC1CCCCC1	none
